Only some compounds are listed: those with a hit (about 2.2% of all), similar ones and a draw of the others.
LMPTP block: blocks human LMPTP phosphatase; P24666; AID 651560; recombinant LMPTP-A, OMFP fluorogenic substrate, fluorescence intensity; 360,000 tested, 0.22% active; inhibition, % at 20 µM;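 active = compounds that cut the enzyme signal by at least half of the control window in the single-dose screen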
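Test system: LMPTP-A phosphatase enzyme; input: 0.625 nM LMPTP-A final; reagent: OMFP substrate, 400 µM final; compound dosing: 20 µM single dose, 3% DMSO; incubation: 50 min dark incubation at room temperature; measured by: endpoint fluorescence intensity from OMFP dephosphorylation; measure: % inhibition relative to no-enzyme and uninhibited control wells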
SUMO1 PPI mod: modulators of human SUMO1-mediated protein-protein interactions | inhibition, % at 20 µM | 360,000 tested, 0.33% active | AID 602429 | SUMO1 binding to a labelled peptide, TR-FRET, 1 h; in the data active = inhibition above about 37%
Target sequence (P63165 whole entry, looked up): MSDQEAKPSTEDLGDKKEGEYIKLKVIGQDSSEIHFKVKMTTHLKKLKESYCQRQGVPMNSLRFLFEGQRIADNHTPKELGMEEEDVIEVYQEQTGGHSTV
GRK2 inh: inhibitors of human GRK2 displacing RNA aptamer; P25098; bead flow cytometry, FAM-aptamer displacement from GRK2; inhibition of aptamer binding, % at 10 µM; 330,000 tested, 0.59% active; AID 488847;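 active = inhibition of aptamer binding above 40%, roughly 3 SD of noise, on plates passing a quality check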;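 also: median bead fluorescence of bound FAM aptamer so fluorescent compounds give negative values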
STEP inh: blocks human striatal-enriched tyrosine phosphatase. P54829. recombinant STEP, OMFP fluorogenic substrate, fluorescence. inhibition, % at 20 µM. 360,000 tested, 0.25% active. AID 588621;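 active = inhibition at 20 µM, scaled per plate between control wells, above about 37%, limit read from the data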
Target sequence (P54829 whole entry, looked up): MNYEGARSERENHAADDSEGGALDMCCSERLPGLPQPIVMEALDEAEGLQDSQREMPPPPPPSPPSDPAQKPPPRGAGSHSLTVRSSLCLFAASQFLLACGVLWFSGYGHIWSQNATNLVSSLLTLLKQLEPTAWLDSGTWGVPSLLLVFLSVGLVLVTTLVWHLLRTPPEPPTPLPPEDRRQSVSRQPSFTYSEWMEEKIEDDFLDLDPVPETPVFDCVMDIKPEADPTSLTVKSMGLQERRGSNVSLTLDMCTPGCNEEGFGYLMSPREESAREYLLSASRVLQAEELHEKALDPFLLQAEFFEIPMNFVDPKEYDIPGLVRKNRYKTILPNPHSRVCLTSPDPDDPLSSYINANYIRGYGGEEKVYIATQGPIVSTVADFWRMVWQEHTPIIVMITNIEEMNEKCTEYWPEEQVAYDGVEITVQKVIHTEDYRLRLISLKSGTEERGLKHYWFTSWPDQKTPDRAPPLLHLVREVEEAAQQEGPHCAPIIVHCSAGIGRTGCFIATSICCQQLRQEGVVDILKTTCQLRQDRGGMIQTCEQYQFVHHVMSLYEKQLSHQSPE
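material = STEP tyrosine phosphatase | reagent = fluorogenic phosphatase substrate OMFP at 25 µM final | doses = single compound dose of 20 µM, 1% DMSO final | schedule = 20 min reaction, room temperature, in the dark | measured by = fluorescence, 480/540 nm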
Scp-1 inhibitor: inhibitors of human Scp-1 phosphatase. inhibition, % at 20 µM. Recombinant Scp1, phosphopeptide, malachite green phosphate absorbance. Q9GZU7. AID 493091. 340,000 tested, 0.88% active;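 active = inhibition above about 50% at 20 µM, limit read from the data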
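Assay system: SCP-1 catalytic fragment, aa 76-261 | Buffer or medium: Tris acetate buffer pH 5.5 with MgCl2 and Tween-20 | Compound: One concentration, 20 µM, with 1.0% DMSO | Also added: Phospho 17-mer peptide substrate | Signal: Absorbance at 630 nm | Incubation: 45 min enzyme reaction at room temperature | Measure: % inhibition of SCP-1 phosphate liberation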
DNMT1 inh: blocks human DNA methyltransferase DNMT1 | inhibition (reported as % activation of signal), % at 10 µM | 360,000 tested, 0.83% active | DNMT1 molecular beacon, Hinp1I cleavage, fluorescence | P26358; in the data active = inhibition above about 50%
GRK2 inh confirm: confirmation of human GRK2 inhibitors displacing RNA aptamer; shares compounds with GRK2 inh; bead-bound GRK2, FAM-aptamer displacement, flow cytometry; aptamer displacement, % at 10 µM; 2,000 tested, 4% active; AID 504451;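 active = aptamer displacement above 40%, near three times the noise of non-fluorescent compounds, on plates passing quality checks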;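 also: negative values mostly reflect intrinsic compound fluorescence rather than true enhancement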
FAM quench CP1: counter-screen for GRK2 aptamer inhibitors: fluorescent aptamer quenchers; 2,000 tested, under 10 active; fluorescence response (% of DMSO), % at 10 µM; shares compounds with GRK2 inh; Carboxyfluorescein RNA aptamer on beads, flow cytometry quenching; active compounds read low;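 active = compounds that quench the bead-bound fluorescent RNA probe, cutting fluorescence to under half of the solvent control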;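 also: counterscreen run without GRK2 so only probe quenching by compound is measured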
GRK2 CP2: confirmation of human GRK2 inhibitors binding RNA aptamer site | shares compounds with GRK2 inh | 360 tested, under 10 active | AID 504782 | bead-bound GRK2, FAM-aptamer displacement, flow cytometry | inhibition of aptamer binding, % at 10 µM;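 active = inhibition of aptamer binding above 40%, about triple the noise seen with nonglowing compounds, on plates passing quality control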;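 also: negative values mostly come from compounds that fluoresce themselves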
FAM quench SP: quenches fluorescent RNA aptamer, GRK2 hit artifact | fluorescence response vs DMSO, % at 10 µM | shares compounds with GRK2 inh | carboxyfluorescein RNA aptamer beads, flow cytometry quenching; active compounds read low | 360 tested, under 10 active;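 active = response vs DMSO under 50%, meaning signal dropped by over half, treated as fluorescence quencher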;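 also: labelled aptamer on streptavidin beads without GRK2 as a quench counter-screen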
Large screens that a line does not name were inactive (follow-up assays come after a bar, where shown).

COC(=O)[C@H](Cc1ccccc1)NC(=O)N1CCCCCC1	none | GRK2 inh confirm inactive | FAM quench CP1 inactive
CCc1nc2c(OCc3ccccc3C)cccn2c1N(C)C(=O)C1CC1	none (no result: GRK2 inh, Scp-1 inhibitor)
CCC1CCCCN1CCCNC(=O)C1CCN(S(=O)(=O)N2CCCCC2)CC1 (stereo unspecified)	none | GRK2 inh confirm inactive | FAM quench CP1 inactive
O=C(NCc1ccccc1)C(c1ccc(-c2ccccc2)cc1)N1CCN(c2ccccc2F)CC1 (stereo unspecified)	none (no result: GRK2 inh, STEP inh, Scp-1 inhibitor, DNMT1 inh)
COCCn1c(-c2ccc(OC)cc2)nc2ccccc21	none
CCC(=O)N1CCCC(C)(C(=O)Nc2nccc3ccccc23)C1 (stereo unspecified)	none (no result: GRK2 inh, Scp-1 inhibitor)
CC(=C\c1ccccc1)/C=C1/SC(=S)N(CCCC(=O)O)C1=O	none
N#C/C(=N\Nc1ccc(S(=O)(=O)N2CCc3ccccc32)cc1)C(N)=S	none
CC1(C)CC(Cc2cccc(C(F)(F)F)c2)N(C(=O)OC(C)(C)C)C1 (stereo unspecified)	none (no result: GRK2 inh, Scp-1 inhibitor)
O=C(c1ccc(F)cc1)N1CCOCC1	GRK2 inh 50 | GRK2 inh confirm inactive | FAM quench CP1 inactive
CCN1C(=O)C(=O)N(CC(=O)c2[nH]c(C)c(C(C)=O)c2C)C1=O	none
O=C(Nc1cccc(C(=O)NC2CCCC2)c1)c1ccccc1	none
O=C1NN(c2ccccc2)C(=O)/C1=C\c1ccccc1OCC(=O)N1CCOCC1	none
Cc1ccc(S(=O)(=O)N(C)CC(=O)OCC(=O)NC(=O)NC(C)C)cc1	none
O=C(CSc1nc2[nH]ncc2c(=O)n1-c1ccccc1Br)NCc1ccco1	none | GRK2 CP2 inactive | FAM quench SP inactive
CC(=O)Nc1ccc(S(=O)(=O)NN=c2sc3ccccc3n2C)cc1N	none (no result: GRK2 inh, Scp-1 inhibitor)
O=[N+]([O-])c1ccccc1/C=N/Nc1nc(N2CCCC2)nc(N2CCCC2)n1	GRK2 inh 59.0 | GRK2 inh confirm inactive | FAM quench CP1 inactive
CCOC(=O)[C@]12CCCC=C1N(Cc1cccc3ccccc13)C(=O)[C@H](CC(=O)N1CCC(c3ccccc3)CC1)C2	none (no result: GRK2 inh, STEP inh, Scp-1 inhibitor, DNMT1 inh)
Cc1cc(N)ccc1-n1c(C)ccc1C	none
CCCc1nc2c3ccccc3ccn2c1Cc1cccc(F)c1	none (no result: GRK2 inh, Scp-1 inhibitor)
CC(=O)Oc1ccc2c(=O)c(-c3ccccc3)coc2c1	none | GRK2 inh confirm inactive | FAM quench CP1 inactive
CC(CC(=O)Nc1ccc2c(c1)c(=O)n(C)n2-c1cccs1)c1ccccc1 (stereo unspecified)	none (no result: GRK2 inh, Scp-1 inhibitor)
CC(C)(C)OC(=O)C[C@@H]1C/C=C\C[C@H](CC(=O)NCCO)C(=O)N2CCC[C@H]2COC1=O	none
Cc1noc(/C=C/N(C)C)c1S(=O)(=O)N1CCCC(C(=O)NCc2ccccc2Cl)C1 (stereo unspecified)	none | GRK2 inh confirm inactive | FAM quench CP1 inactive
CCC(CC)C(=O)OCC(=O)Nc1ccc(S(=O)(=O)N2CCOCC2)cc1OC	GRK2 inh 51 | GRK2 inh confirm inactive | FAM quench CP1 inactive
Cc1ccc(S(=O)(=O)C2(C(=O)Nc3ccc4c(c3)OCO4)CC2)cc1	none | GRK2 CP2 inactive | FAM quench SP inactive
CCN(CC)S(=O)(=O)c1ccc2oc(C(=O)NC(C)C)c(C)c2c1	none
COC(=O)C(Cc1ccccc1)NC(=O)CC(C)CC(=O)Nc1ccc(C)cc1 (stereo unspecified)	GRK2 inh 46.0 | GRK2 inh confirm inactive | FAM quench CP1 inactive
CC(C)C(=O)N[C@H]1CCC2C3CC=C4C[C@@H](O)CC[C@]4(C)C3CC[C@@]21C (stereo partly specified)	none
Cc1ccc2c(c1)/C(=C/c1ccco1)C(=O)N2	GRK2 inh 94.0 | GRK2 inh confirm inactive | FAM quench CP1 inactive
O=C(O)c1cccc(Nc2c3ccccc3nc3ccccc23)c1	GRK2 inh 51 | GRK2 inh confirm inactive | FAM quench CP1 inactive
O=c1[nH][nH]c2c1[C@@H](c1ccc(F)cc1)O[C@H](CCOCc1ccccc1)C2	none (no result: GRK2 inh, STEP inh, Scp-1 inhibitor, DNMT1 inh)
Cc1cc(=O)c2ccccc2[nH]1	none | GRK2 inh confirm inactive | FAM quench CP1 inactive
CC(C)CCNC(=O)c1cc(S(=O)(=O)N2CCC3(CC2)OCCO3)ccc1F	none (no result: GRK2 inh, Scp-1 inhibitor)
Cc1ccc(S(=O)(=O)N2CCOCC2)cc1C(=O)N(Cc1nnc(-c2ccccc2Cl)o1)C1CC1	GRK2 inh 44.0 | GRK2 CP2 inactive | FAM quench SP inactive
CCOC(=O)[C@]12CCCC=C1N(CCc1ccc(OC)c(OC)c1)C(=O)[C@H](CC(=O)N1CCCCC1)C2	none (no result: GRK2 inh, STEP inh, Scp-1 inhibitor, DNMT1 inh)
O=C1NC[C@@H](CCCCN2C[C@H](Cc3ccccc3)N(CCc3ccccc3)C(=O)C2=O)N(CCc2ccccc2)C1=O	none (no result: GRK2 inh, STEP inh, Scp-1 inhibitor, DNMT1 inh)
O=C(c1cc(Cl)cc(Cl)c1)N1CCC2CC1c1cc(N3CCCCC3)ccc12 (stereo unspecified)	none (no result: GRK2 inh, Scp-1 inhibitor)
O=C(Nc1cccc(NC(=O)c2ccc(-c3ccc(Br)cc3)o2)c1)c1ccccc1	GRK2 inh 90 | GRK2 inh confirm inactive | FAM quench CP1 inactive
Cc1oc(-c2ccc(Cl)cc2)nc1CN1CCCC(C(=O)NCc2ccco2)C1 (stereo unspecified)	none | GRK2 inh confirm inactive | FAM quench CP1 inactive
COC(=O)c1sc(NC(=O)COc2cccc(C)c2)nc1C	GRK2 inh 72.0 | GRK2 CP2 inactive | FAM quench SP inactive
COc1ccc(NC(=O)c2cccs2)cc1	none
